Published values gathered from unrelated publications.
Each line is one published result; the experiments were not run side by side.
Target: Tyrosine-protein kinase TXK (TXK, Homo sapiens, UniProt P42681)
One construct used (P42681 1-527): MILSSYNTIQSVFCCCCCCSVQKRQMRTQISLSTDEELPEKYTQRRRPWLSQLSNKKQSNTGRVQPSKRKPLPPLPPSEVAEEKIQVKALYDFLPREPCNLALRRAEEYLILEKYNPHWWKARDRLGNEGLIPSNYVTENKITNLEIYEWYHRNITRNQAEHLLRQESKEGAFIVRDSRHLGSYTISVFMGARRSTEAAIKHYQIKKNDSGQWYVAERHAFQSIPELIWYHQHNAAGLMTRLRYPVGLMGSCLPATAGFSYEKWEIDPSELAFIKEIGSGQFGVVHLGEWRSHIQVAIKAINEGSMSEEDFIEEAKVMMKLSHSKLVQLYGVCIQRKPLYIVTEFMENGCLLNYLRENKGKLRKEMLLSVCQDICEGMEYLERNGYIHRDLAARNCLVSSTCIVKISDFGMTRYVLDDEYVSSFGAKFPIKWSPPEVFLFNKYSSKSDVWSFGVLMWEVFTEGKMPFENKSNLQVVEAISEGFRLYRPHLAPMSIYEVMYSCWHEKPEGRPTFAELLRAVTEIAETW

| SMILES | assay | setting | remaining binding [%] |
| --- | --- | --- | --- |
| c1cnn2ncc(-c3ccnc(N4CCC45COC5)n3)c2c1 | binding | 1 µM | 100 |
| CCCOc1ccc([C@@H]2[C@@H](C(=O)O)[C@H](c3ccc4c(c3)OCO4)CN2CC(=O)Nc2c(CC)cccc2CC)cc1 | binding, competition with immobilised ligand | 1 µM | 100 |
| Nc1ncc2c(n1)-c1c([nH]c3ccc(C#CC4CC4)cc13)CCCC2 | binding, competition with immobilised ligand | 1 µM | 99 |
| O=C(c1ccc(Nc2ncc(Cl)c(-c3ccc(Cl)s3)n2)cc1)N1CCC(N2CCCC2)CC1 | binding, competition with immobilised ligand | 1 µM | 80 |
| C[C@@H]1CCN(c2nccc(-c3cnn4ncccc34)n2)C1 | binding | 1 µM | 100 |
| CC1=C(C#N)[C@@H](c2ccc3[nH]nc(C)c3c2)C(C#N)=C(c2ccc(Cl)cc2)N1 | binding, competition with immobilised ligand | 1 µM | 88.1 |
| C[C@@H](c1ccc(-n2cnc3c(N)ncnc32)cc1)N1CCc2nn(C)c(Cc3ccccc3)c2C1=O | binding, competition with immobilised ligand | 0.1 µM | 73 |
| Cc1c(NC(=O)c2cc(C(N)=O)nc3cc(F)ccc23)c(C(F)(F)F)nn1Cc1ccc(C(C)(C)C)cc1 | cell-free assay, competition with immobilised ligand | 1 µM | 100 |
| O=C(Nc1c[nH]nc1C(=O)NC1CCNCC1)c1cc(F)cc(F)c1 | binding, competition with immobilised ligand | 1 µM | 100 |
| COc1cnc(Nc2cccc(S(N)(=O)=O)c2)nc1N1CCN(c2ccccc2)CC1 | binding, competition with immobilised ligand | 1 µM | 100 |
| O=C(c1ccc(Nc2nccc(-c3cc4ccccc4s3)n2)cc1)N1CCC(N2CCCC2)CC1 | binding, competition with immobilised ligand | 1 µM | 92 |
| CN(C)c1nccc(-c2cnc3ncccn23)n1 | binding | 1 µM | 98 |
| O=C(c1ccc(Nc2ncc(Cl)c(-c3cc4ccccc4s3)n2)cc1)N1CCC(N2CCCC2)CC1 | binding, competition with immobilised ligand | 1 µM | 71 |
| COc1ncc2cc3ccccc3nc2c1C#N | binding, competition with immobilised ligand | 5 µM | 93 |
| CN(C)c1ncc(F)c(-c2cnn3ncccc23)n1 | binding | 1 µM | 100 |
| CCOCCn1cc(C(=O)Nc2ccc(-n3nc(-c4cccnc4)cc3C(F)(F)F)cn2)ccc1=O | binding, competition with immobilised ligand | 1 µM | 81 |
| CN(C)c1nccc(-c2cnn3ncccc23)n1 | binding | 1 µM | 100 |
| c1cncc(-c2cccc(Nc3nccc(NC4CCCCC4)n3)c2)c1 | binding, competition with immobilised ligand | 10 µM | 20 |
| CN(CCCC(F)(F)F)c1nccc(-c2cnn3ncccc23)n1 | binding | 1 µM | 87 |
| Cc1nc(N2CC[C@@H](O)C2)ncc1-c1cc(C(F)(F)F)cc2[nH]ncc12 | binding, competition with immobilised ligand | 1 µM | 100 |
| N[C@H]1CCN(c2nccc(-c3cnn4ncccc34)n2)C1 | binding | 1 µM | 100 |
| CNCc1ccccc1-c1csc([C@H](C)Nc2nc(C)nc3cc(OC)c(OC)cc23)c1 | cell-free assay, competition with immobilised ligand | 1 µM | 100 |
